Results taken from ChEMBL document CHEMBL3593165, “Enzymatic synthesis of bile acid derivatives and biological evaluation against Trypanosoma cruzi” (Bioorg Med Chem, 2015).
Active and inactive are the calls of the source. The rule behind the calls is not given here.

The compounds below were run on Trypanosoma cruzi (assay: Antiparasitic activity against Trypanosoma cruzi strain CL Brener epimastigotes at 300 uM after 12 days by ELISA reader). Settings: not given.
Type: functional
In short: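 T. cruzi CL Brener epimastigotes were grown at 28 °C in LIT medium with 10% heat-inactivated FBS, […], streptomycin and penicillin. Cells were seeded at 5 × 10^6 cells/mL with compound (0.14–300 µM, DMSO ≤0.5% v/v final) for 12 days at 28 °C. Benznidazole served as positive control, with drug-free and parasite-free controls. Growth was read daily at 600 nm in three independent assays.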

SMILES | inhibition
CCOC(=O)CC[C@@H](C)[C@H]1CC[C@H]2[C@@H]3CC[C@@H]4C[C@H](OC(C)=O)CC[C@]4(C)[C@H]3C[C@H](O)[C@]12C | inactive
CCOC(=O)CC[C@@H](C)[C@H]1CC[C@H]2[C@@H]3CC[C@@H]4C[C@H](O)CC[C@]4(C)[C@H]3C[C@H](O)[C@]12C | inactive
CCOC(=O)CC[C@@H](C)[C@H]1CC[C@H]2[C@@H]3[C@H](O)C[C@@H]4C[C@H](O)CC[C@]4(C)[C@H]3CC[C@]12C | inactive
C[C@H](CCC(=O)O)[C@H]1CC[C@H]2[C@@H]3[C@H](O)C[C@@H]4C[C@H](O)CC[C@]4(C)[C@H]3CC[C@]12C [CHENODIOL] | inactive
CC(=O)O[C@H]1C[C@H]2[C@@H](CC[C@@H]3C[C@H](O)CC[C@@]32C)[C@@H]2CC[C@H]([C@H](C)CCC(=O)O)[C@@]12C | inactive
CCOC(=O)CC[C@@H](C)[C@H]1CC[C@H]2[C@@H]3CC[C@@H]4C[C@H](OC(C)=O)CC[C@]4(C)[C@H]3CC[C@]12C | inactive
CC(=O)O[C@@H]1CC[C@@]2(C)[C@@H](C1)C[C@@H](O)[C@@H]1[C@@H]2CC[C@]2(C)[C@@H]([C@H](C)CCC(=O)O)CC[C@@H]12 | inactive
CC(=O)O[C@@H]1CC[C@@]2(C)[C@H](CC[C@@H]3[C@@H]2C[C@H](O)[C@]2(C)[C@@H]([C@H](C)CCC(=O)O)CC[C@@H]32)C1 | inactive

What follows are compounds tested on Trypanosoma cruzi (assay: Antiparasitic activity against Trypanosoma cruzi strain CL Brener epimastigotes after 12 days by ELISA reader). Settings: 288 h.
Type: functional
In short: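 CL Brener epimastigotes grown at 28 °C in LIT medium with 10% heat-inactivated FBS, hemin, streptomycin and penicillin. Seeded at final 5 × 10^6 cells/mL and exposed to compounds across 0.14–300 µM for 12 days at 28 °C. DMSO vehicle, final ≤0.5% (v/v). Growth read daily at 600 nm. IC50 taken from dose-response curves from three independent assays.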

SMILES | IC50 [µM]
CCOC(=O)CC[C@@H](C)[C@H]1CC[C@H]2[C@@H]3[C@H](O)C[C@@H]4C[C@H](OC(C)=O)CC[C@]4(C)[C@H]3CC[C@]12C | 8.6
CC(=O)O[C@@H]1CC[C@@]2(C)[C@@H](C1)C[C@@H](OC(C)=O)[C@@H]1[C@@H]2CC[C@]2(C)[C@@H]([C@H](C)CCC(=O)O)CC[C@@H]12 | 22.8
C[C@H](CCC(=O)O)[C@H]1CC[C@H]2[C@@H]3[C@H](O)C[C@@H]4C[C@H](O)CC[C@]4(C)[C@H]3CC[C@]12C [CHENODIOL] | 236
CCOC(=O)CC[C@@H](C)[C@H]1CC[C@H]2[C@@H]3CC[C@@H]4C[C@H](O)CC[C@]4(C)[C@H]3CC[C@]12C | 266
CCOC(=O)CC[C@@H](C)[C@H]1CC[C@H]2[C@@H]3[C@H](OC(C)=O)C[C@@H]4C[C@H](O)CC[C@]4(C)[C@H]3CC[C@]12C | 295
